In ChEMBL document CHEMBL1139507, “Application of phosphoramidate pronucleotide technology to abacavir leads to a significant enhancement of antiviral potency” (J Med Chem, 2005):
Where “and” joins values, the source holds several entries; their conditions need not be identical. Identical values can stand only once.

Tests used:
[1] = tested on: HepG2; assay: Cytostatic concentration required to inhibit Hep G2 cell proliferation; format: functional; conditions: Homo sapiens
[2] = tested on: Human immunodeficiency virus 1; assay: Effective concentration against human immunodeficiency virus type 1 in CEM cells; format: functional, organism-based; conditions: Human immunodeficiency virus 1, CCRF-CEM
Method in brief: (§1)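 HIV-1- and HIV-2-induced cytopathicity in CEM cell cultures, scored at day 4 by microscopic examination of virus-induced giant cell formation; EC50 = concentration inhibiting cytopathicity by 50%.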

[3] = tested on: Human immunodeficiency virus 1; assay: Effective concentration against human immunodeficiency virus type 1 in MT-4 cells; format: functional, organism-based, MT4
[4] = tested on: Human immunodeficiency virus 2; assay: Effective concentration against human immunodeficiency virus type 2 in CEM cells; format: functional, organism-based; conditions: Human immunodeficiency virus 2, CCRF-CEM; method in brief: as §1
[5] = tested on: Human immunodeficiency virus 2; assay: Effective concentration against human immunodeficiency virus type 2 in MT-4 cells; format: functional, organism-based; conditions: Human immunodeficiency virus 2, MT4
[6] = tested on: CCRF-CEM; assay: Cytostatic concentration required to inhibit CEM cell proliferation; format: functional; conditions: Homo sapiens
[7] = tested on: MT4; assay: Cytostatic concentration required to inhibit MT-4 cell proliferation; format: functional, Homo sapiens
[8] = tested on: Hepatitis B virus; assay: Effective concentration against HBV in Hep G2.2.15 cells; format: functional, organism-based, HepG2 2.2.15
Method in brief: (§2)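 Anti-HBV activity assayed in HepG2 2.2.15 human hepatoma cells, which constitutively produce HBV; EC50 = 50% effective concentration.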

[9] = Apparent half life value in monkey after oral dosage; format: ADME, organism-based; conditions: cercopithecidae, in vivo, read-out: T1/2 app (converted)
Method in brief: (§3)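 Female cynomolgus monkeys (three, 2.0-3.2 kg) received the succinate salt at 11.5 mg/kg (17.3 µmol/kg), 2.3 mg/mL in 10% DMSO/90% saline, 5 mL/kg, iv on day 1 and orally on day 8 (1-week washout); fasted overnight to ~4 h postdose. Serial plasma to 24 h, acetonitrile deproteination, LC/MS/MS of prodrug, alaninyl-ABC-MP, ABC-MP, ABC, CBV; noncompartmental analysis.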

[10] = Time of maximum concentration was observed in monkey after oral dosage; format: ADME, organism-based; conditions: cercopithecidae, in vivo; method in brief: as §3
[11] = Area under the plasma concentration-time curve in monkey after peroral dosage; format: ADME; conditions: cercopithecidae, po; method in brief: as §3
[12] = Area under the plasma concentration-time curve in monkey after intravenous dosage; format: ADME; conditions: cercopithecidae; method in brief: as §3
[13] = Terminal elimination half-life in monkey after intravenous dosage; NA = not applicable; format: ADME, organism-based; conditions: cercopithecidae, in vivo; method in brief: as §3
[14] = tested on: HepG2; assay: Cytostatic concentration required to inhibit Hep G2.2.15 cell proliferation; format: functional, Homo sapiens
Method in brief: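 Growth inhibition of HepG2 2.2.15 human hepatoma cells (constitutively HBV-producing) measured; CC50 = 50% cytostatic concentration.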

[15] = tested on: C3H/3T3; assay: Cytostatic concentration required to inhibit C3H/3T3 cell proliferation; format: functional; conditions: Mus musculus
[16] = tested on: Human immunodeficiency virus 1; assay: Effective concentration against human immunodeficiency virus type 1 in PBL cells; format: functional, organism-based; conditions: Human immunodeficiency virus 1, PBL
[17] = tested on: Moloney murine sarcoma virus; assay: Effective concentration against murine moloney sarcoma virus in C3H/3T3 cells; format: functional, organism-based
[18] = tested on: Human immunodeficiency virus 2; assay: Effective concentration against human immunodeficiency virus type 2 (ROD) in CEM cells; format: functional, organism-based; conditions: Human immunodeficiency virus 2, CCRF-CEM; method in brief: as §1
[19] = tested on: Human alphaherpesvirus 1; assay: Effective concentration against thymidine kinase competent herpes simplex virus (HSV-1) in […]; format: functional, organism-based
Method in brief: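 Confluent HEL cell cultures inoculated with 100 CCID50 of HSV-1 (KOS), HSV-2 (G) or HSV-1 TK- (B2006, VMW-1837); after 1 h adsorption, residual virus removed and cells incubated with varying compound concentrations; cytopathicity recorded once complete in virus controls; EC50 = concentration inhibiting HSV-induced cytopathicity by 50%.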

[20] = tested on: Human immunodeficiency virus 1; assay: Ratio of CC50 to that of EC50 against human immunodeficiency virus type 1 in CEM cells; format: functional, CCRF-CEM
[21] = tested on: Human immunodeficiency virus 2; assay: Ratio of CC50 to that of EC50 against human immunodeficiency virus type 2 in CEM cells; format: functional, CCRF-CEM
[22] = tested on: HEL; assay: Cytostatic concentration required to inhibit HEL cell proliferation; format: functional; conditions: Homo sapiens
Method in brief: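 HEL cell proliferation measured in presence of compound; CC50 = 50% cytostatic concentration inhibiting HEL cell proliferation by 50%.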

[23] = tested on: Hepatitis B virus; assay: Effective concentration againstHBV in Hep G2.2.15 cells; format: functional, organism-based, HepG2 2.2.15; method in brief: as §2
[24] = tested on: Human alphaherpesvirus 2; assay: Effective concentration against thymidine kinase competent herpes simplex virus (HSV-2) in […]
[25] = tested on: Human alphaherpesvirus 1; assay: Effective concentration against thymidine kinase deficient herpes simplex virus (HSV-1) in B2006 strain; conditions: Human alphaherpesvirus 1, B2006
[26] = tested on: Human alphaherpesvirus 1; assay: Effective concentration against thymidine kinase deficient herpes simplex virus (HSV-1) in VMW-1837 strain; conditions: Human alphaherpesvirus 1, VMW-1837
[27] = Human immunodeficiency virus 1, MT4
[28] = Hepatitis B virus, HepG2 2.2.15

Structure (SMILES)	CC50 [1] [µM]	EC50 [2] [µM]	EC50 [3, 27] [µM]	EC50 [4] [µM]	EC50 [5] [µM]	CC50 [6] [µM]	CC50 ([7]; Homo sapiens, MT4) [µM]	EC50 [8, 28] [µM]	CC50 [14] [µM]	EC50 ([3]; mt4)	CC50 [7]	EC50 [23, 28] [µM]	further results
COC(=O)CNP(=O)(OC[C@@H]1C=C[C@H](n2cnc3c(NC4CC4)nc(N)nc32)C1)Oc1ccccc1 (stereo partly drawn)	58	1.8	7.2	2	5.4	> 56	8.5	1	–	–	–	–	–
C[C@@H](NP(=O)(O)OC[C@@H]1C=C[C@H](n2cnc3c(NC4CC4)nc(N)nc32)C1)C(=O)O	11	1.2	6.6	–	3.4	8.6	2.1	5	–	–	–	–	half-life [9]: 0.8 h; Tmax [10]: 1.3 h; AUC [11]: 2.6 µM·h; AUC [12]: 9.2 µM·h; T1/2 [13]: Not Active
CCOC(=O)[C@@H](C)NP(=O)(OC[C@@H]1C=C[C@H](n2cnc3c(NC4CC4)nc(N)nc32)C1)Oc1ccccc1 (stereo in doubt; 6a)	–	–	–	–	–	–	–	–	7.5	0.0155 µM	0.95 µM	–	EC50 ([8]; hepg2 2.2.15): 0.2 µM
COC(=O)[C@@H](C)NP(=O)(OC[C@@H]1C=C[C@H](n2cnc3c(O)nc(N)nc32)C1)Oc1ccccc1 (stereo partly drawn)	–	1.3	–	–	–	78	–	–	–	–	–	0.51	CC50 [15]: > 20 µM; CC50 ([14]; Homo sapiens, HepG2): 200 µM; EC50 [16]: 0.2 µM; EC50 [17]: 8.8 µM; EC50 [18]: 3 µM; EC50 [19]: 480 µM; SI [20]: 41; SI [21]: 26; CC50 [22]: 160 µM; EC50 [24]: 480 µM; EC50 [25]: > 800 µM; EC50 [26]: 480 µM
COC(=O)[C@@H](C)NP(=O)(OC[C@@H]1C=C[C@H](n2cnc3c(NC4CC4)nc(N)nc32)C1)Oc1ccccc1 (stereo in doubt; 3a,b)	17	0.05	–	0.05	0.26	13	–	–	17	0.2 µM and 0.037 µM	4.3 µM and 4.6 µM	0.55	EC50 ([8]; hepg2 2.2.15): 0.55 µM
Nc1nc2c(ncn2[C@H]2C=C[C@@H](CO)C2)c(=O)[nH]1 [CARBOVIR]	150	2	–	2.3	–	160	–	10.5	–	–	–	10	CC50 [15]: > 20 µM; CC50 ([14]; Homo sapiens, HepG2): 150 µM; half-life [9]: 6 h; EC50 [16]: 0.03 µM; EC50 [17]: 6 µM; EC50 [18]: 2.3 µM; EC50 [19]: 5 µM; SI [21]: 68; CC50 [22]: 15 µM; Tmax [10]: 4.7 h; AUC [11]: 0.4 µM·h; AUC [12]: 0.7 µM·h; T1/2 [13]: Not Active; EC50 [24]: 8 µM; EC50 [25]: 50 µM; EC50 [26]: 13 µM
C[C@@H](NP(=O)(OC[C@@H]1C=C[C@H](n2cnc3c(NC4CC4)nc(N)nc32)C1)Oc1ccccc1)C(=O)OC(C)(C)C (stereo partly drawn)	11	3.7	6.6	6	3.4	8.6	2.1	5	–	–	–	–	–
COC(=O)[C@@H](C)NP(=O)(OC[C@@H]1C=C[C@H](n2cnc3c(NC4CC4)nc(N)nc32)C1)Oc1ccccc1 (stereo in doubt; 3a)	–	–	–	–	–	–	–	–	10	0.027 µM	1 µM	–	EC50 ([23]; hepg2 2.2.15): 0.4 µM
